A word on the AUC(0-inf): it is total exposure, with the tail of the curve extrapolated. The low end stands for less exposure, the high end for more exposure. One may read the AUC(0-t) as exposure summed from dosing to a finite time, without extrapolation to infinity. A lower AUC(0-t) goes with less exposure. For orientation: Tmax means the time at which the peak concentration occurs. A word on the clearance: it is the volume of plasma or blood freed of the substance per unit of time. Usually Ki stands for the dissociation constant of the complex between target and ligand, obtained from inhibition or displacement. What is called EC50 is the concentration giving half of the maximal effect. High values mean a less potent agent, low ones a more potent agent.

The values below come from ChEMBL document CHEMBL4196105, “Discovery of β-Arrestin Biased Ligands of 5-HT7R” (J Med Chem, 2018).

Data set [1] is described as follows: AUC (0 to infinity) in ICR mouse at 5 mg/kg, iv by LC-MS/MS analysis. In kind it is ADME, organism-based. Also on record: dose 5 mg/kg, time infinity, route intravenous. The note with it: in vivo. Summed up:
(§1)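 Male ICR mice, 7~8 weeks, 30 ± 5 g; single dose 5 mg/kg IV (n = 5) or 50 mg/kg oral (n = 4). Plasma protein-precipitated with acetonitrile containing internal standard, then LC-MS/MS. Non-compartmental analysis; AUClast by trapezoidal rule. Mean ± SD.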

Data set [2] in a line: AUClast in ICR mouse at 5 mg/kg, iv by LC-MS/MS analysis. In kind it is ADME, organism-based. Details: dose 5 mg/kg, time 0 - last, route intravenous. The conditions noted are these: in vivo. Summed up: as §1
A further data set has as its system Mus musculus. In words: Toxicity in ICR mouse assessed as mortality at 5 mg/kg, iv. The note with it: in vivo. The class given is organism-based. Summed up: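 Observed in male ICR mice (7~8 weeks, 30 ± 5 g; n = 5) during a pharmacokinetic study after a single intravenous dose. Mice were held at 23 ± 3° and about 55% ± 10% humidity with standard feed and tap water. Blood was drawn via carotid artery from 0.08 to 8 h after dosing.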

The species named for data set [3] is Homo sapiens. In words: Selectivity index, ratio of Ki for human 5-HT1D receptor to Ki for human 5-HT7 receptor. The gist of the method: (§2)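 Selectivity index taken as Ki at the other 5-HT receptor subtype divided by Ki at 5-HT7R, each from [3H]LSD membrane binding run by the NIMH PDSP. Ki values are means of at least three experiments in triplicate.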
A short description of data set [4]: Tmax in ICR mouse at 50 mg/kg, po by LC-MS/MS analysis. In kind it is ADME, organism-based. The conditions noted are these: in vivo. Summed up:
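Male ICR mice, 7~8 weeks, 30 ± 5 g, given a single oral dose of 50 mg/kg (n = 4). Carotid-artery blood was sampled at 0, 0.25, 0.5, 1, 2, 4, 6 and 8 h. Plasma was protein-precipitated with acetonitrile containing internal standard and quantified by LC-MS/MS on a C18 gradient. Parameters came from non-compartmental analysis and are reported as mean ± SD.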

A short description of data set [5]: Clearance in ICR mouse at 5 mg/kg, iv by LC-MS/MS analysis. The class given is ADME, organism-based. The note with it: in vivo. Summed up: as §1
The target in a further data set is CYP2C19 (Homo sapiens, UniProt P33261). In words: Inhibition of CYP2C19 in human liver microsomes assessed as remaining activity at 10 uM using S-mephenytoin as substrate preincubated for 5 mins followed by addition of NADPH generating system measured after 15 mins by LC-MS analysis. In kind it is ADME. The note with it: probe S-mephenytoin, read-out: Activity. Summed up: (§3)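 Human liver microsomes 0.25 mg/ml in 0.1 M phosphate, pH 7.4, with a probe cocktail: phenacetin 50 μM, diclofenac 10 μM, S-mephenytoin 100 μM, dextromethorphan 5 μM, midazolam 2.5 μM. Test compound at 10 μM versus 0 μM control. 5 min at 37 °C, then NADPH-generating system for 15 min. Acetonitrile quench; metabolites measured by LC/MS as % remaining activity.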
Sequence of CYP2C19 (P33261 whole entry): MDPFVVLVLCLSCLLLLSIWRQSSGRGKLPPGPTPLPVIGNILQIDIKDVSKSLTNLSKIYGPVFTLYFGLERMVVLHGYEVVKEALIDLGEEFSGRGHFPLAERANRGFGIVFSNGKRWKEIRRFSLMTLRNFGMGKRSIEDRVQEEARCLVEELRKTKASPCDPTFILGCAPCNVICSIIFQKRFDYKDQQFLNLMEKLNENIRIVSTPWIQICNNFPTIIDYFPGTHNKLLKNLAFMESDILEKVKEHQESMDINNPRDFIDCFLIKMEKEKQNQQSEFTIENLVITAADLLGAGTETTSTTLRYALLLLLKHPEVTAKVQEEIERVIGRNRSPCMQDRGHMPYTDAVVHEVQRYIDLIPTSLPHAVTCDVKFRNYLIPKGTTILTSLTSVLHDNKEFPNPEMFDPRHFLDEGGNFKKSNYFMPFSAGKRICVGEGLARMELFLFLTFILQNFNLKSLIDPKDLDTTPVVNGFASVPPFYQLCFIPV
In general terms: Liver microsomes are a subcellular fraction often used to study metabolism.

The target of data set [6] is T1, 5-hydroxytryptamine receptor 3A (Homo sapiens, UniProt P46098).
T1 sequence (P46098 whole entry): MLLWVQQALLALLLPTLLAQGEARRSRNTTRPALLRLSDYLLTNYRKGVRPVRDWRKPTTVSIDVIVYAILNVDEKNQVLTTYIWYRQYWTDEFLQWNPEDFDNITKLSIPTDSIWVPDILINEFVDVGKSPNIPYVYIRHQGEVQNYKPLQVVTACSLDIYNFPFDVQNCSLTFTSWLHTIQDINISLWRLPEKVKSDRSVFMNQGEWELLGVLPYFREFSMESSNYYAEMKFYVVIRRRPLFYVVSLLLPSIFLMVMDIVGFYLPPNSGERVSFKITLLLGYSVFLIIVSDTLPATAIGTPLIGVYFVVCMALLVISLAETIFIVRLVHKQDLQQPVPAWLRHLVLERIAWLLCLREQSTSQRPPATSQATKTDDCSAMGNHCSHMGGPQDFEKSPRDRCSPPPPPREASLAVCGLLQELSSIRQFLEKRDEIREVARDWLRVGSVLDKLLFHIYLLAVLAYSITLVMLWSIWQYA
In words: Displacement of [3H]LSD from human 5-HT3 receptor expressed in HEK cell membranes after 1.5 hrs by microbeta scintillation counting method. The gist of the method: (§4)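 Radioligand binding performed by the NIMH Psychoactive Drug Screening Program. Crude membranes from cells expressing recombinant receptor, with [3H]LSD, in 50 mM Tris-HCl, 10 mM MgCl2, 1 mM EDTA, pH 7.4. Eleven test concentrations. Incubated 1.5 h at room temperature, protected from light. Filtered onto PEI-soaked GF/B filters, then scintillation counting. IC50 converted to Ki; at least three experiments in triplicate.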
Background: Displacement assays read how much labelled ligand stays bound in the presence of the test substance.

Data set [7] can be described thus: Terminal half-life in ICR mouse at 50 mg/kg, po by LC-MS/MS analysis. The class given is ADME, organism-based. The conditions noted are these: in vivo, read-out: beta t1/2 (converted). Summed up:
as §1

In data set [8] the target is 5-hydroxytryptamine receptor 1E (Homo sapiens, UniProt P28566). In words: Displacement of [3H]LSD from human 5-HT1E receptor expressed in HEK cell membranes after 1.5 hrs by microbeta scintillation counting method. The gist of the method: as §4
Sequence of 5-hydroxytryptamine receptor 1E (P28566 whole entry): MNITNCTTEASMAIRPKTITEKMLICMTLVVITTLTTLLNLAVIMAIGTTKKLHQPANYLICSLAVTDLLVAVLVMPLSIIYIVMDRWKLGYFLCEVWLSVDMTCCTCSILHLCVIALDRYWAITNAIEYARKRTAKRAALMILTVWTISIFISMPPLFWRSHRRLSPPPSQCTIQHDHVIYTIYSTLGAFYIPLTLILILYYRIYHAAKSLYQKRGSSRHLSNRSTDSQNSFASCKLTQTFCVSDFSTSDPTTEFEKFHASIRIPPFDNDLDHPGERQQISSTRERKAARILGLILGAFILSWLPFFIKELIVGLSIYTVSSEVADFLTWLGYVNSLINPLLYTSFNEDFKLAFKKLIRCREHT
For data set [9], the target named is 5-hydroxytryptamine receptor 4 (Homo sapiens, UniProt Q13639). In words: Displacement of [3H]LSD from human 5-HT4 receptor expressed in HEK cell membranes after 1.5 hrs by microbeta scintillation counting method. The gist of the method: as §4
Sequence of 5-hydroxytryptamine receptor 4 (Q13639 whole entry): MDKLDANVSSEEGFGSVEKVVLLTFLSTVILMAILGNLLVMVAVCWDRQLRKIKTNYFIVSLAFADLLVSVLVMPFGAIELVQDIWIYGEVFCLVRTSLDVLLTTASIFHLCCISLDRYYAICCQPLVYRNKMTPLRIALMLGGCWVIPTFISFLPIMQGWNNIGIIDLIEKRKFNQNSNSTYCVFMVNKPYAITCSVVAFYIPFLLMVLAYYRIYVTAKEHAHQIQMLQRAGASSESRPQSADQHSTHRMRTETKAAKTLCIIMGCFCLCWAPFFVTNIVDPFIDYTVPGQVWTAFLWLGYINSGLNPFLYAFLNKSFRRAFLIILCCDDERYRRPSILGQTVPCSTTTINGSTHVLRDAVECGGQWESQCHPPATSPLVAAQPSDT
Data set [10] deals with T2, 5-hydroxytryptamine receptor 7 (Homo sapiens, UniProt P34969).
T2 sequence (P34969 whole entry): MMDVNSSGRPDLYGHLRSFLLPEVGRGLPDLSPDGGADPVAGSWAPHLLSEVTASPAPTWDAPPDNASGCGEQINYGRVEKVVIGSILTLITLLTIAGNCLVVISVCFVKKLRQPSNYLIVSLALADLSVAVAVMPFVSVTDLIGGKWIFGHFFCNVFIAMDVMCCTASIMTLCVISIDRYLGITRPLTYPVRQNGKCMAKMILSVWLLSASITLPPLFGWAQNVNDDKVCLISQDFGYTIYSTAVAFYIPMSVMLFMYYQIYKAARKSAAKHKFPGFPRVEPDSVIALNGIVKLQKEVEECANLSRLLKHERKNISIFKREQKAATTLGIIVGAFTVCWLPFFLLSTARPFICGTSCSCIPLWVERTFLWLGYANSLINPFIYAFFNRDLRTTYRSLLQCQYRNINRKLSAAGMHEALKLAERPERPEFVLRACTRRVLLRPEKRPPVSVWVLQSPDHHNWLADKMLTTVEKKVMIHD
In a further data set the target is T3, CYP1A2 (Homo sapiens, UniProt P05177).
T3 sequence (P05177 whole entry): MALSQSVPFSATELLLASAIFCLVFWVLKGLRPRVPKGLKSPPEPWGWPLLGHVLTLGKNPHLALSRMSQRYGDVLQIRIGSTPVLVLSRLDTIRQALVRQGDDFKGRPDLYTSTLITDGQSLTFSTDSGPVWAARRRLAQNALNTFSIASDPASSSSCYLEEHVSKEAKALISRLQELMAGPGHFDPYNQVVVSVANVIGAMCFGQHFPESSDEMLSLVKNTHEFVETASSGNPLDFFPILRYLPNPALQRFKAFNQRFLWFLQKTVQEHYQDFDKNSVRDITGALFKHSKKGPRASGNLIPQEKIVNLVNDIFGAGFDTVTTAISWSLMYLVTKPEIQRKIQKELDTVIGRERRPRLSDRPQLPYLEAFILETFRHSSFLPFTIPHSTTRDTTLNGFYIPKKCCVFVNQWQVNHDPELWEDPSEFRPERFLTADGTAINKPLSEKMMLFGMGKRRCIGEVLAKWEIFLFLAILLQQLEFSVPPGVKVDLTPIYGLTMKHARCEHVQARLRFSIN
In words: Inhibition of CYP1A2 in human liver microsomes assessed as remaining activity at 10 uM using phenacetin as substrate preincubated for 5 mins followed by addition of NADPH generating system measured after 15 mins by LC-MS analysis. The class given is ADME. The note with it: probe phenacetin, read-out: Activity. Summed up: as §3

Data set [11] deals with T2, 5-hydroxytryptamine receptor 7. In words: Displacement of [3H]LSD from human 5-HT7 receptor expressed in HEK cell membranes after 1.5 hrs by microbeta scintillation counting method.
The species entered for data set [12] is Homo sapiens. In words: Selectivity index, ratio of Ki for human 5-HT5A receptor to Ki for human 5-HT7 receptor. Summed up: as §2

Structures are written as SMILES.

For the molecule `Clc1ccc(-c2n[nH]c3c2CCNCC3)cc1`, the AUC(0-inf) in [1] was 5.21 µg·h/mL. The same molecule yielded an AUC(0-t) in data set [2] of 4.9 µg·h/mL. For the same molecule, in the data set on Mus musculus, the Activity entry is “Non-Toxic”. In addition, the Ratio Ki in the data set listed under Homo sapiens [3] was 70.5. Moreover, in [4], the Tmax stood at 1.37 h. For the same molecule, in data set [5], the clearance is 0.96 L/h/kg. In addition, the results for the activity at 0.25 h, 10 µM at CYP2C19 and at CYP1A2 were over 100% and 86%, respectively. Also, the Ki in data set [6] was over 10 µM; in [8], 1.37 µM; in data set [9] it was over 10 µM. In addition, the half-life in data set [7] is 2.77 h. This molecule yielded an EC50 in data set [10] of 0.162 µM.
Regarding `Fc1ccc(-c2n[nH]c3c2CCNCC3)cc1`, the Ki is 0.104 µM in data set [11], over 10 µM in data set [6], 0.793 µM in [8] and over 10 µM in data set [9]. In addition, the Ratio Ki in the data set listed under Homo sapiens [3] amounted to 6.1. The EC50 in data set [10] amounted to 0.188 µM.
In the case of `Cc1ccc(-c2noc3c2CCNCC3)cc1`, the Ratio Ki in the data set filed under Homo sapiens [12] amounted to 70.9; in the data set filed under Homo sapiens [3], 9.2. Also, the inhibitory constant (Ki) in data set [6] is 0.42 µM; in [8] it was 1.79 µM; in [9], over 10 µM. Further, the EC50 in data set [10] was 0.0408 µM.
